Measurements reported in ChEMBL document CHEMBL4831543, “Design of Transmembrane Mimetic Structural Probes to Trap Different Stages of γ-Secretase-Substrate Interaction” (J Med Chem, 2021).
The source made the active and inactive calls. The calls are words filed in the database; no cut-off is given here.

Key:
Gamma-secretase [1] = assay: Inhibition of gamma secretase (unknown origin) expressed in HEK293 cells assessed as reduction of A-beta40 levels using C100-FLAG as substrate incubated for 2 hrs by sandwich ELISA; assay type: cell-based, Homo sapiens
[2] = molecular target: T1, Gamma-secretase (Homo sapiens) (UniProt Q96BI3+Q9NZ42+Q8WW43+P49768+Q92542+P49810); assay: Competitive inhibition of TSA 1 binding to gamma secretase (unknown origin); assay type: protein-complex assay
How it was run: (§1)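 Cross-competition kinetics using the standard activity assay. Purified γ-secretase from suspension HEK293 cells, expressed from a tetracistronic vector, in detergent-lipid buffer (HEPES pH 7.0, DOPC, DOPE, CHAPSO). Varying concentrations of two inhibitors titrated against each other, with C100Flag held at 0.50 μM. Aβ40 measured by sandwich ELISA. Data plotted as reciprocal plots and fit to a two-inhibitor equation.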

[3] = molecular target: T1, Gamma-secretase (Homo sapiens); assay: Inhibition of HPI-Bpa-Bt labelling of gamma secretase (unknown origin) expressed in HEK293 cells at 10 uM preincubated for 1.5 hrs followed by irradiation for 30 mins by Western blot analysis; assay type: cell-based; conditions: time 2.0 hrs
How it was run: (§2)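 Purified γ-secretase, 2 nM, preincubated 30 min at 37 °C in assay buffer (50 mM HEPES pH 7.0, 150 mM NaCl, 0.025% DOPC, 0.1% DOPE, 0.25% CHAPSO). Biotinylated photoprobe added at 1 μM, with or without 10 μM competitor, for 1.5 h at 37 °C. UV 350 nm for 30 min on ice, streptavidin pull-down, six washes. Presenilin-1 NTF detected by western blot.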

[4] = molecular target: T1, Gamma-secretase (Homo sapiens); assay: Inhibition of TSA-Bpa-Bt labelling of gamma secretase (unknown origin) expressed in HEK293 cells at 10 uM preincubated for 1.5 hrs followed by irradiation for 30 mins by Western blot analysis; assay type: cell-based; conditions: time 2.0 hrs; how it was run: as §2
[5] = molecular target: T1, Gamma-secretase (Homo sapiens); assay: Competitive inhibition of HPI 2 binding to gamma secretase (unknown origin); assay type: protein-complex assay; how it was run: as §1
Gamma-secretase [6] = assay: Noncompetitive inhibition of gamma secretase (unknown origin) expressed in HEK293 cells assessed as reduction of A-beta40 levels using varying level of C100-FLAG as substrate incubated for 2 hrs by double reciprocal plot analysis; assay type: cell-based, Homo sapiens
How it was run: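 1 nM purified γ-secretase from suspension HEK293 cells (tetracistronic pMLINK) in HEPES pH 7.0, NaCl, DOPC, DOPE, 0.25% CHAPSO. Preincubated 30 min at 37 °C, then given inhibitor in DMSO (2% final) with C100Flag at 0–4.5 μM. Reaction run 2 h at 37 °C; Aβ40 read by sandwich ELISA. Ki obtained by fitting to a noncompetitive inhibition equation.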

| Compound | IC50 (Gamma-secretase [1]) | inhibition [3] | inhibition [4] | further results |
| --- | --- | --- | --- | --- |
| CC[C@H](C)[C@H](NC(=O)[C@@H](NC(=O)[C@@H](NC(=O)C(C)(C)NC(=O)CNC(=O)[C@@H](NC(=O)OC(C)(C)C)C(C)C)C(C)C)C(C)C)C(=O)NC(C)(C)C(=O)N[C@H](C(=O)N[C@H](C(=O)NC(C)(C)C(=O)NCCCCCCC(=O)N[C@H](C(=O)N[C@@H](Cc1ccccc1)[C@H](O)CN(Cc1ccccc1)C(=O)N[C@@H](CC(C)C)C(=O)N[C@H](C(N)=O)C(C)C)C(C)C)C(C)C)[C@@H](C)O | 1.5 nM |  |  |  |
| COC(=O)[C@@H](NC(=O)[C@H](CC(C)C)NC(=O)N(Cc1ccccc1)C[C@@H](O)[C@H](Cc1ccccc1)NC(=O)[C@@H](NC(=O)OC(C)(C)C)C(C)C)C(C)C |  | inactive | Active | inhibition [5]: inactive |
| CC[C@H](C)[C@H](NC(=O)[C@@H](NC(=O)[C@@H](NC(=O)C(C)(C)NC(=O)CNC(=O)[C@@H](NC(=O)OC(C)(C)C)C(C)C)C(C)C)C(C)C)C(=O)NC(C)(C)C(=O)N[C@H](C(=O)N[C@H](C(=O)NC(C)(C)C(=O)OC)C(C)C)[C@@H](C)O | 34.8 nM |  |  |  |
| CC[C@H](C)C(NC(=O)[C@@H](NC(=O)C(C)(C)NC(=O)[C@@H](NC(=O)[C@H](Cc1ccccc1)NC(=O)C(C)(C)NC(=O)[C@@H](NC(=O)[C@@H](NC(=O)[C@@H](NC(=O)C(C)(C)NC(=O)CNC(=O)[C@@H](NC(=O)OC(C)(C)C)C(C)C)C(C)C)C(C)C)[C@@H](C)CC)C(C)C)C(C)C)C(=O)N[C@H](C(=O)N[C@H](C(=O)N[C@@H](Cc1ccccc1)[C@H](O)CN(Cc1ccccc1)C(=O)N[C@@H](CC(C)C)C(=O)N[C@H](C(N)=O)C(C)C)C(C)C)C(C)C (some centres not stated) | 58.9 nM |  |  |  |
| CC[C@H](C)[C@H](NC(=O)[C@@H](NC(=O)[C@@H](NC(=O)C(C)(C)NC(=O)CNC(=O)[C@@H](NC(=O)OC(C)(C)C)C(C)C)C(C)C)C(C)C)C(=O)NC(C)(C)C(=O)N[C@@H](Cc1ccccc1)C(=O)N[C@H](C(=O)NC(C)(C)C(=O)NCC(=O)NCC(=O)NCC(=O)N[C@H](C(=O)N[C@@H](Cc1ccccc1)[C@H](O)CN(Cc1ccccc1)C(=O)N[C@@H](CC(C)C)C(=O)N[C@H](C(N)=O)C(C)C)C(C)C)C(C)C |  | Active | Active |  |
| CC[C@H](C)[C@H](NC(=O)[C@@H](NC(=O)[C@@H](NC(=O)C(C)(C)NC(=O)CNC(=O)[C@@H](NC(=O)OC(C)(C)C)C(C)C)C(C)C)C(C)C)C(=O)NC(C)(C)C(=O)N[C@H](C(=O)N[C@H](C(=O)NC(C)(C)C(=O)NCCCCC(=O)N[C@H](C(=O)N[C@@H](Cc1ccccc1)[C@H](O)CN(Cc1ccccc1)C(=O)N[C@@H](CC(C)C)C(=O)N[C@H](C(N)=O)C(C)C)C(C)C)C(C)C)[C@@H](C)O | 3.2 nM |  |  |  |
| CC[C@H](C)[C@H](NC(=O)[C@@H](NC(=O)[C@@H](NC(=O)C(C)(C)NC(=O)CNC(=O)[C@@H](NC(=O)OC(C)(C)C)C(C)C)C(C)C)C(C)C)C(=O)NC(C)(C)C(=O)N[C@H](C(=O)N[C@H](C(=O)NC(C)(C)C(=O)NCCCCCCCCCCC(=O)N[C@H](C(=O)N[C@@H](Cc1ccccc1)[C@H](O)CN(Cc1ccccc1)C(=O)N[C@@H](CC(C)C)C(=O)N[C@H](C(N)=O)C(C)C)C(C)C)C(C)C)[C@@H](C)O | 0.7 nM |  |  | Ki (Gamma-secretase [6]): 0.65 nM |

Now from value to compound, other results behind:

| IC50 (Gamma-secretase [1]) | inhibition [3] | inhibition [4] | Compound | further results |
| --- | --- | --- | --- | --- |
| 6 nM |  |  | CC[C@H](C)[C@H](NC(=O)[C@@H](NC(=O)[C@@H](NC(=O)C(C)(C)NC(=O)CNC(=O)[C@@H](NC(=O)OC(C)(C)C)C(C)C)C(C)C)C(C)C)C(=O)NC(C)(C)C(=O)N[C@H](C(=O)N[C@H](C(=O)NC(C)(C)C(=O)NCCC(=O)N[C@H](C(=O)N[C@@H](Cc1ccccc1)[C@H](O)CN(Cc1ccccc1)C(=O)N[C@@H](CC(C)C)C(=O)N[C@H](C(N)=O)C(C)C)C(C)C)C(C)C)[C@@H](C)O |  |
|  | Active | inactive | CC[C@H](C)[C@H](NC(=O)[C@@H](NC(=O)[C@@H](NC(=O)C(C)(C)NC(=O)CNC(=O)[C@@H](NC(=O)OC(C)(C)C)C(C)C)C(C)C)C(C)C)C(=O)NC(C)(C)C(=O)N[C@@H](Cc1ccccc1)C(=O)N[C@H](C(=O)NC(C)(C)C(=O)OC)C(C)C | inhibition [2]: inactive |
| 7.5 nM |  |  | CC[C@H](C)[C@H](NC(=O)[C@@H](NC(=O)[C@@H](NC(=O)C(C)(C)NC(=O)CNC(=O)[C@@H](NC(=O)OC(C)(C)C)C(C)C)C(C)C)C(C)C)C(=O)NC(C)(C)C(=O)N[C@H](C(=O)N[C@H](C(=O)NC(C)(C)C(=O)N[C@H](C(=O)N[C@@H](Cc1ccccc1)[C@H](O)CN(Cc1ccccc1)C(=O)N[C@@H](CC(C)C)C(=O)N[C@H](C(N)=O)C(C)C)C(C)C)C(C)C)[C@@H](C)O |  |
|  | Active | Active | CC[C@H](C)[C@@H](NC(=O)[C@H](NC(=O)[C@H](NC(=O)C(C)(C)NC(=O)CNC(=O)[C@H](NC(=O)OC(C)(C)C)C(C)C)C(C)C)C(C)C)C(=O)NC(C)(C)C(=O)N[C@@H](C(=O)N[C@@H](C(=O)NC(C)(C)C(=O)NCCCCCCCCCCC(=O)N[C@H](C(=O)N[C@@H](Cc1ccccc1)[C@H](O)CN(Cc1ccccc1)C(=O)N[C@@H](CC(C)C)C(=O)N[C@H](C(N)=O)C(C)C)C(C)C)C(C)C)[C@@H](C)O | inhibition [2]: Active; inhibition [5]: Active |
| 1.1 nM |  |  | CC[C@H](C)[C@H](NC(=O)[C@@H](NC(=O)[C@@H](NC(=O)C(C)(C)NC(=O)CNC(=O)[C@@H](NC(=O)OC(C)(C)C)C(C)C)C(C)C)C(C)C)C(=O)NC(C)(C)C(=O)N[C@H](C(=O)N[C@H](C(=O)NC(C)(C)C(=O)NCCCCCCCCC(=O)N[C@H](C(=O)N[C@@H](Cc1ccccc1)[C@H](O)CN(Cc1ccccc1)C(=O)N[C@@H](CC(C)C)C(=O)N[C@H](C(N)=O)C(C)C)C(C)C)C(C)C)[C@@H](C)O |  |
| 0.87 nM |  |  | CC[C@H](C)[C@H](NC(=O)[C@@H](NC(=O)[C@@H](NC(=O)C(C)(C)NC(=O)CNC(=O)[C@@H](NC(=O)OC(C)(C)C)C(C)C)C(C)C)C(C)C)C(=O)NC(C)(C)C(=O)N[C@H](C(=O)N[C@H](C(=O)NC(C)(C)C(=O)NCCCCCCCCCCCC(=O)N[C@H](C(=O)N[C@@H](Cc1ccccc1)[C@H](O)CN(Cc1ccccc1)C(=O)N[C@@H](CC(C)C)C(=O)N[C@H](C(N)=O)C(C)C)C(C)C)C(C)C)[C@@H](C)O |  |
